# TbMetRS inhib – blocks T. brucei methionyl-tRNA synthetase activity. purified T. brucei MetRS, ATP depletion, Kinase-Glo luminescence. inhibition, % at 11.9 µM. actives 0.4% (n = 360,000);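 active means inhibition above a per-plate cutoff of the control wells' mean inhibition plus 3 SD, cut at about 5.5% in these data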;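 further: 0% = DMSO wells median and 100% = median of wells with control inhibitor compound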
#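 assay system = parasite MetRS enzyme | timing = 15 min preincubation, 2 h reaction, all 25 °C | evaluation = percent inhibition relative to median high and low control wells | medium = HEPES buffer containing pyrophosphatase, BSA, spermine, DTT | compound = single dose, 11.9 µM final nominal, 0.9% final DMSO | detection = Kinase-Glo luminescence, ATP depletion format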
# HTR2A ag – agonists of mouse serotonin 5-HT2A receptor (HTR2A); activation, % at 7.6 µM; actives 0.66% (n = 360,000); AID 624169; CHO-K1 mHTR2A beta-arrestin complementation, luminescence; percent of 30 µM serotonin response;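 active means activation above a run cutoff, the mean activation of all tested compounds plus 3 SD, cut at about 14% in these data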;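 further: 0% = plate median of compound wells and 100% = 30 µM serotonin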
# Target sequence (P35363 whole entry, looked up): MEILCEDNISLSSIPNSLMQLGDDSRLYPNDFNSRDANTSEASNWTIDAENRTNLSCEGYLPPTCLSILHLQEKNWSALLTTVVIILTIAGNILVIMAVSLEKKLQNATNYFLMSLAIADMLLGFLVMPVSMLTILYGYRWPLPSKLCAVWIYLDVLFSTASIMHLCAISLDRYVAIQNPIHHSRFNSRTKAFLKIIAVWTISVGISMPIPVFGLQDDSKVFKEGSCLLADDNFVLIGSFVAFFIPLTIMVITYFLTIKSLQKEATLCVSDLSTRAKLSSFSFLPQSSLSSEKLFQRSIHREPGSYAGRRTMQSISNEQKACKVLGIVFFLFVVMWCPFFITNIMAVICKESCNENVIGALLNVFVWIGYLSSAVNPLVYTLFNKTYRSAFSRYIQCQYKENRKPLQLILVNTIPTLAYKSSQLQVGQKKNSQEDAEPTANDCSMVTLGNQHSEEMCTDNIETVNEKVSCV
# MsrA inhibitor – inhibits bovine methionine sulfoxide reductase A | purified bovine MsrA, absorbance read-out | inhibition, % at 15.5 µM | actives 0.75% (n = 360,000); in the data active means inhibition above about 4.5%;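 further: 0% = vehicle wells with enzyme and 100% = reference inhibitor wells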
# AI-2 QS modul – Vibrio harveyi AI-2 quorum sensing modulation; activity change, % at 7.5 µM; Vibrio harveyi JMH597 AI-2 luminescence/OD600 ratio, 9 h; active compounds read low; strain lacks LuxN and CqsS sensors; 0 = neutral-control median; actives 0.4% (n = 300,000); in the data active means activity change below about -75%, passing the limit was not always enough;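 further: luminescence divided by OD600 gain over 9 h not by final OD600 alone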
# AHR activator – activators of human aryl hydrocarbon receptor; actives 2.5% (n = 320,000); AHR-responsive luciferase reporter cells, luminescence; P35869; activation, % at 5 µM; in the data active means activation above about 47%;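 further: 0% = vehicle wells and 100% = reference agonist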
# MsrA act – activates bovine MsrA enzyme; AID 602163; activation, % at 10.6 µM; purified bovine MsrA, absorbance read-out; actives 0.3% (n = 360,000); in the data active means activation above about 7.5%;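 further: 0% = vehicle and 100% = reference activator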
# Active calls of the source: *; / = no result given. Sampled rows, rich in hits. Any-hit rate of the full collection: about 4.4%.
SMILES,TbMetRS inhib,HTR2A ag,MsrA inhibitor,AI-2 QS modul,AHR activator,MsrA act
CCc1ccc(NS(=O)(=O)c2ccc(C)c(C(=O)N3CCOCC3)c2)cc1,0.1,5.0,-0.2,21.3,0.9,-3.1
Cc1ccc2[nH]c3c(N4CCOCC4)ncnc3c2c1,0.0,3.5,2.3,6.2,73.2*,-2.2
CCN(CC)S(=O)(=O)c1ccc(NC(=O)COc2cccc(-n3cnnn3)c2)cc1,0.3,-7.1,-0.3,/,-0.1,-0.9
CC(C)[C@H](NC(=O)[C@@H](N)Cc1ccccc1)C(=O)N1CCC2CCN(Cc3ccccc3)CC21 (stereo partly drawn),/,/,1.0,/,/,/
COc1ccccc1C(=O)NC(=S)Nc1cccnc1Cl,-0.4,0.2,-0.7,/,75.0*,-1.4
Cc1ccc(C2=NN=C(NC(=O)CSc3nc(C)cc(C)n3)SC2)cc1,/,/,0.3,2.7,37.0,/
CCOC(=O)/C(=C\c1ccccc1)C(=O)CCN1CCOCC1,-0.4,0.7,0.5,/,/,-2.4
NNC(=O)c1cc(-c2ccccc2)sc1N,0.8,-0.4,1.6,54.6,55.9*,-3.1
C[C@@H]1CC[C@]2(O[C@H](CCO)C[C@H](O)[C@H]2O)O1,-0.3,-0.4,1.1,12.9,1.0,-0.9
N#CC1(N2CCN(C(=O)c3ccccc3)CC2)CCCCC1,-0.4,1.9,0.3,7.0,-1.5,2.5
COc1ccc2cc(C(=O)C3CCCN(C(=O)c4cncs4)C3)ccc2c1 (stereo not drawn),-0.1,2.7,1.1,31.4,59.2*,-6.1
CC(=O)c1c(C)oc2c1C(=O)c1ccccc1C2=O,-0.3,1.5,0.1,-2.0,2.2,2.5
O=C(Nc1ccc(/C=C/c2nc3ccccc3o2)cc1)c1c(F)cccc1F,-1.0,-2.4,0.6,8.8,48.7*,-4.2
N#Cc1sc2nc(-c3ccccc3)cc(-c3ccco3)c2c1N,1.1,7.5,1.4,16.5,29.1,2.8
CCC(C)[C@@H](N)C(=O)N/N=C/c1cccc2nccnc12 (stereo partly drawn),/,/,/,18.6,70.1*,/
O=C(Nc1cccc(-c2nc3ccccc3s2)c1)c1cccs1,1.9,3.1,-0.5,-0.6,45.6,-4.7
CN1CCN(C/C(=C2/N=C(c3ccccc3)OC2=O)N(C)C)CC1,-0.6,-2.8,4.6*,48.5,-1.8,-4.2
CCOc1ccc(-n2nc3cc(C)c(N)cc3n2)cc1,-0.3,-2.3,0.3,32.6,38.8,0.2
CCC1c2ccc(C)n2CCN1C(=O)Nc1ccccc1OC (stereo not drawn),0.0,-4.4,0.7,7.5,48.0*,2.8
COc1ccc(N=CC2=C(O)c3ccccc3C2=O)c(OC)c1,-1.3,-2.2,0.0,22.9,53.9*,-1.8
Cc1[nH]n(-c2ccc([N+](=O)[O-])cc2)c(=O)c1C=NCCN1CCN(C(=O)c2ccccc2)CC1,-4.0,-4.2,4.8*,43.6,13.9,-2.5
O=C1COc2ccc(S(=O)(=O)Nc3ccc4c(c3)OCO4)cc2N1,-0.2,2.2,1.7,-69.1,3.2,-1.1
CN(C)S(=O)(=O)c1cccc(C(=O)OCC(=O)c2ccc3c(c2)NC(=O)CO3)c1,-0.2,3.3,1.1,-52.6,-0.6,-1.8
CCCNC(=O)c1ccccc1NC(=O)c1ccccc1SC,-1.2,3.1,0.9,12.7,24.0,-4.8
Oc1ccc(Cl)cc1-c1cc(-c2ccccc2)n[nH]1,-0.2,-2.0,-1.1,54.8,66.3*,-2.5
SMILES,TbMetRS inhib,HTR2A ag,MsrA inhibitor,AI-2 QS modul,AHR activator,MsrA act
CCn1c2ccccc2c2cc(NC(=O)CSc3nnc(-c4ccccc4)o3)ccc21,-0.8,-2.8,-0.6,12.2,43.8,0.3
CC(=O)Nc1ccc(C(=O)NCC2CCCCC2)cc1,-0.8,1.6,0.5,13.4,3.9,-0.7
C(=N\NC1=Nc2cccc3cccc1c23)/c1cccnc1,0.3,-5.2,-0.6,15.1,74.0*,-3.1
COc1ccc(CC(=O)OCC(=O)Nc2cccc(Br)c2)cc1,-1.7,4.3,-0.8,-76.1*,1.2,-7.3
NNC(=O)c1sc(-c2ccccc2)cc1N,-1.3,-3.5,2.5,30.3,65.8*,-12.0
C=CCN1C(=O)c2n[nH]c(COC)c2C1c1ccc(C)cc1 (stereo not drawn),/,/,0.9,/,/,/
COc1ccc(-c2cccc(NC(=O)c3ccc4c(c3)OCO4)c2)nn1,-0.3,-3.0,-0.2,12.0,65.5*,-1.3
